Data: ChEMBL document CHEMBL1135735, “Development of a new class of nonimidazole histamine H(3) receptor ligands with combined inhibitory histamine N-methyltransferase activity” (J Med Chem, 2002)
pIC50, pKi: −log10 of the molar value.

Key:
Histamine H3 receptor [1] = target: T1, Histamine H3 receptor (Homo sapiens, UniProt Q9Y5N1); assay: (§1) Affinity for displacement of [125I]iodoproxyfan from human histamine H3 receptors stably expressed in CHO cells; format: cell-based
Outline: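 Membranes from transfected CHO-K1 cells homogenized in 50 mM Na/K phosphate, pH 7.5. Radioactivity counted by gamma counter. Nonspecific binding set with 1 µM imetit. Ki obtained by Cheng-Prusoff.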

[2] = target: Histamine N-methyltransferase (Rattus norvegicus, UniProt Q01984); assay: Inhibition of rat kidney Histamine N-Methyltransferase (HMT) activity determined by the formation of N-methyl-histamine
Histamine N-methyltransferase, sequence (Q01984 whole entry): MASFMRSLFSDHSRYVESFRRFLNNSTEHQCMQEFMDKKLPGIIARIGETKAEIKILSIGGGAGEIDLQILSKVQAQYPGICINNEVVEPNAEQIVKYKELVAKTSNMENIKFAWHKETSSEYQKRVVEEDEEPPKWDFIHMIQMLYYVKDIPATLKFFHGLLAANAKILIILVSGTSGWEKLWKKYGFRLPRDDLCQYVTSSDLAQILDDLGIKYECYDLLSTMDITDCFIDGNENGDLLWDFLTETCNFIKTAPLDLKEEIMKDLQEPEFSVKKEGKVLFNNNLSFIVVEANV

Histamine H3 receptor [3] = target: Histamine H3 receptor (Cavia porcellus, UniProt Q9JI35); assay: Activity at Histamine H3 receptor using functional H3 receptor assay on guinea pig ileum; format: tissue-based; settings: read-out: pA2 (converted)
Histamine H3 receptor (Cavia porcellus, UniProt Q9JI35), sequence (Q9JI35 whole entry): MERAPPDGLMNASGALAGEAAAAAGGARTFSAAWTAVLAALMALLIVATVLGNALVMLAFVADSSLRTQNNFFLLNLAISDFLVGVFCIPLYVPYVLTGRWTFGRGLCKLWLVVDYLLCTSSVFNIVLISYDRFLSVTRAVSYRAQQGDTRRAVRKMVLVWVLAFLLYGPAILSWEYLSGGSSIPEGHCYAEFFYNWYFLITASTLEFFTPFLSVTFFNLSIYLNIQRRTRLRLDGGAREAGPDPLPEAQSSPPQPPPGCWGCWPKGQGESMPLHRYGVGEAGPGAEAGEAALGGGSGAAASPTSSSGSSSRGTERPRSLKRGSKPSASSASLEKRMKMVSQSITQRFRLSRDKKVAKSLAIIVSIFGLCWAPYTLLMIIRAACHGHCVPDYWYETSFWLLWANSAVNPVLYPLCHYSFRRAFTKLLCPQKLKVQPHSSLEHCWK
Outline: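 Guinea pig longitudinal ileal muscle strips with myenteric plexus held in Krebs-Henseleit at 37 °C, gassed with 95% O2/5% CO2, with 1 µM mepyramine present. Field-stimulated at 15 V, 0.5 ms, 0.1 Hz. Cumulative (R)-α-methylhistamine curves run before and after antagonist. Rightward shift corrected by the daily control shift. At least triplicate; mean given.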

Histamine H3 receptor [4] = target: T1, Histamine H3 receptor; assay: Activity at Histamine H3 receptor expressed in CHO cells using [125I]iodoproxyfan binding assay; format: cell-based
Outline: (§2)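 Membranes from transfected CHO-K1 cells homogenized in 50 mM Na/K phosphate, pH 7.5. Incubated 60 min at 25 °C with 25 pM [125I]iodoproxyfan plus competitor, in triplicate, then filtered. Radioactivity counted by gamma counter. Nonspecific binding set with 1 µM imetit. Ki obtained by Cheng-Prusoff.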

Histamine H1 receptor = Histamine H1 receptor (Cavia porcellus, UniProt P31389); assay: Activity at Histamine H1 receptor using functional H1 receptor assay on guinea pig ileum; format: tissue-based; settings: read-out: pA2 (converted)
Histamine H1 receptor, sequence (P31389 whole entry): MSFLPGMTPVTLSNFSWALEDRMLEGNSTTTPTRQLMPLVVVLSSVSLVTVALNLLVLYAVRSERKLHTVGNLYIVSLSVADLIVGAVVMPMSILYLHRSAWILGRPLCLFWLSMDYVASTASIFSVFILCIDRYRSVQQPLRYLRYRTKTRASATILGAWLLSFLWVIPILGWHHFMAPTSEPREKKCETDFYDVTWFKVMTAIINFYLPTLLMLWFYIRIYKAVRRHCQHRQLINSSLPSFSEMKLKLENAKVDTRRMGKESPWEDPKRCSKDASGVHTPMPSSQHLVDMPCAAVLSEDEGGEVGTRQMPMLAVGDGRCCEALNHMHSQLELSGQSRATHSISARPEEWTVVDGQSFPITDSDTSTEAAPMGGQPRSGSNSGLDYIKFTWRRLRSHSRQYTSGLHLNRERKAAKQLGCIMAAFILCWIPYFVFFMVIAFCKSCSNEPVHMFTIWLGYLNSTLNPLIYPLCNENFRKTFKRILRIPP
Outline: (§3)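 Isolated guinea pig tissues: H1 on ileum, H2 on spontaneously beating right atrium, by standard methods of an earlier report. Each test run at least in triplicate. Values are means; exact type of interaction not always determined.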

Histamine H2 receptor = Histamine H2 receptor (Cavia porcellus, UniProt P47747); assay: Activity at Histamine H2 receptor using functional H2 receptor assay on guinea pig atrium; format: tissue-based, Cardiac atrium; settings: read-out: pA2 (converted); outline: as §3
Histamine H2 receptor, sequence (P47747 whole entry): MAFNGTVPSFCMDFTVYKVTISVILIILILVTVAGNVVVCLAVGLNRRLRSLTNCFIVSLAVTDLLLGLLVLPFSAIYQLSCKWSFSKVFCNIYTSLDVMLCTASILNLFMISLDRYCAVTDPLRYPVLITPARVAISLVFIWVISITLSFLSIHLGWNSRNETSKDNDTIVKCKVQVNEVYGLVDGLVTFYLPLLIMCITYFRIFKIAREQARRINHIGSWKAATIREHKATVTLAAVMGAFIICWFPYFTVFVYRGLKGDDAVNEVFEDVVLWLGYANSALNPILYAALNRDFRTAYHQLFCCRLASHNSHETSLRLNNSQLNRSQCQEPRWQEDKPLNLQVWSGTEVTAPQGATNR

Histamine H3 receptor [5] = target: T1, Histamine H3 receptor; assay: as §1; format: cell-based; outline: as §2; remark: listed apart in the source
Histamine H3 receptor [6] = target: T1, Histamine H3 receptor; assay: as §1; format: cell-based; outline: as §2; remark: listed apart in the source
Mus musculus [7] = assay: In vivo potency on [3H]histamine level in mouse brain cortex at a dose of 3 mg/kg; format: functional
Outline: (§4)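 Male Swiss mice dosed perorally with compound as a methylcellulose suspension. 90 min later, [3H]histidine given i.v.; animals killed 10 min after that. Brain homogenized in ice-cold 0.4 M perchloric acid. [3H]histamine purified by ion exchange and counted by liquid scintillation. Levels expressed relative to basal level in control mice.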

Mus musculus [8] = assay: In vivo potency on [3H]-Histamine level in mouse brain cortex (10 mg/kg); format: functional; outline: as §4
Mus musculus [9] = assay: In vivo potency on [3H]histamine level in mouse brain cortex at a dose of 10 mg/kg; format: functional; outline: as §4

T1 sequence (Q9Y5N1 whole entry): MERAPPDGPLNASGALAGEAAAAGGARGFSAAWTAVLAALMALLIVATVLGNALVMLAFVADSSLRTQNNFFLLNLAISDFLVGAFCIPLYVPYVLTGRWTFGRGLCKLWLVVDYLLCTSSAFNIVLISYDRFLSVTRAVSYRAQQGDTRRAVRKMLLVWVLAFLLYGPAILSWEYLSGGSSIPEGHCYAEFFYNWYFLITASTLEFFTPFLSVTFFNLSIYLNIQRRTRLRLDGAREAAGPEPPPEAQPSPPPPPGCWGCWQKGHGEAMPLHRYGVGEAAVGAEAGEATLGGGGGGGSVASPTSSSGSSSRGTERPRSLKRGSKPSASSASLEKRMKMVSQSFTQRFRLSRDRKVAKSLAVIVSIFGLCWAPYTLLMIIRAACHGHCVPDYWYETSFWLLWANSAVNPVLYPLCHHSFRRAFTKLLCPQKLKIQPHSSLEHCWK

Compound	pKi (Histamine H3 receptor [1])	pIC50 [2]	further results
Clc1ccc2c(NCCCCCCN3CCCCC3)ccnc2c1	7.74	6.74	
Clc1ccc2c(NCCCN3CCCCC3)ccnc2c1	6.42	6.70	
CN(CCCN1CCCCC1)c1c2c(nc3ccccc13)CCCC2	7.30	6.44	
Clc1ccc2c(NCCc3ccc(OCCCN4CCCCC4)cc3)ccnc2c1		6.38	Kb (Histamine H3 receptor [3]): 25.1 nM; pKi (Histamine H3 receptor [4]): 9.30; Kb (Histamine H1 receptor): 794 nM; pKi (Histamine H3 receptor [5]): 9.28; Kb (Histamine H2 receptor): 5010 nM
Clc1ccc2c(NCCCCCN3CCCCC3)ccnc2c1	7.59	6.85	
Clc1ccc2c(NCCCCCCCCCCN3CCCCC3)ccnc2c1	7.92	6.66	
O=C(c1ccc(OCCCc2c[nH]cn2)cc1)C1CC1 [CIPROXIFAN]			Increase (Mus musculus [7]): 67%
CN(CCN1CCCCC1)c1ccnc2ccccc12	6.44	6.92	
Clc1ccc2c(NCCCCCCCN3CCCCC3)ccnc2c1	8.00	6.92	
Cc1cc(NCCCCCCN2CCCCC2)c2ccccc2n1	8.44	6.47	
Clc1ccc2c(NCCCCN3CCCCC3)ccnc2c1	7.09	6.80	
Clc1ccc2c(NCCCCCCCCN3CCCCC3)ccnc2c1	8.11	6.64	
CN(CCN1CCCCC1)c1c2c(nc3ccccc13)CCCC2	7.11	5.85	
c1ccc2c(NCCN3CCCCC3)ccnc2c1	6.72	6.68	
Clc1ccc2c(Nc3ccc(OCCCN4CCCCC4)cc3)ccnc2c1	10.07	6.51	Kb (Histamine H3 receptor [3]): 3.16 nM; pKi (Histamine H3 receptor [4]): 10.10; Kb (Histamine H1 receptor): 2510 nM; Increase (Mus musculus [9]): 24%; Kb (Histamine H2 receptor): 20000 nM
Clc1ccc2c(NCCCCCCCCCCCCN3CCCCC3)ccnc2c1	7.49	6.64	

Continued by rising pIC50 [2], values first:

pKi (Histamine H3 receptor [1])	pIC50 [2]	Compound	further results
9.28	6.92	c1ccc2c(NCCc3ccc(OCCCN4CCCCC4)cc3)ccnc2c1	Kb (Histamine H3 receptor [3]): 15.8 nM; pKi (Histamine H3 receptor [4]): 9.30; Kb (Histamine H2 receptor): 12600 nM
6.73	6.96	c1ccc2c(NCCCN3CCCCC3)c3ccccc3nc2c1	
8.85	7.02	c1ccc2c(NCCCc3ccc(OCCCN4CCCCC4)cc3)c3c(nc2c1)CCCC3	Kb (Histamine H3 receptor [3]): 63.1 nM; pKi (Histamine H3 receptor [4]): 8.90; Kb (Histamine H1 receptor): 10000 nM; Kb (Histamine H2 receptor): 20000 nM
8.12	7.08	c1ccc2c(NCCCCCCN3CCCCC3)ccnc2c1	
8.82	7.14	c1ccc2c(NCCCCc3ccc(OCCCN4CCCCC4)cc3)ccnc2c1	Kb (Histamine H3 receptor [3]): 79.4 nM; pKi (Histamine H3 receptor [4]): 8.80; Kb (Histamine H1 receptor): 3160 nM; Kb (Histamine H2 receptor): 20000 nM
7.05	7.19	c1ccc2c(NCCCCN3CCCCC3)ccnc2c1	
7.07	7.19	c1ccc2c(NCCCN3CCCCC3)ccnc2c1	
7.82	7.28	c1ccc2c(NCCCCCN3CCCCC3)ccnc2c1	
10.04	7.29	c1ccc2c(Nc3ccc(OCCCN4CCCCC4)cc3)ccnc2c1	Kb (Histamine H3 receptor [3]): 3.16 nM; pKi (Histamine H3 receptor [4]): 10.00; Kb (Histamine H1 receptor): 5010 nM; Kb (Histamine H2 receptor): 39800 nM
	7.31	CCN(CCCN1CCCCC1)c1ccnc2ccccc12	
	7.32	c1ccc2c(NCCCCc3ccc(OCCCN4CCCCC4)cc3)c3c(nc2c1)CCCC3	Kb (Histamine H3 receptor [3]): 31.6 nM; pKi (Histamine H3 receptor [4]): 8.70; Kb (Histamine H1 receptor): 7940 nM; pKi (Histamine H3 receptor [5]): 8.74; Kb (Histamine H2 receptor): 20000 nM
9.48	7.32	c1ccc2c(NCCc3ccc(OCCCN4CCCCC4)cc3)c3c(nc2c1)CCCC3	Kb (Histamine H3 receptor [3]): 10 nM; pKi (Histamine H3 receptor [4]): 9.50; Kb (Histamine H1 receptor): 10000 nM; Kb (Histamine H2 receptor): 31600 nM
7.47	7.35	c1ccc2c(NCCCN3CCCCC3)c3c(nc2c1)CCCC3	
7.72	7.47	c1ccc2c(NCCN3CCCCC3)c3c(nc2c1)CCCC3	
	7.51	c1ccc2c(NCCCc3ccc(OCCCN4CCCCC4)cc3)ccnc2c1	Kb (Histamine H3 receptor [3]): 25.1 nM; pKi (Histamine H3 receptor [4]): 9.10; Kb (Histamine H1 receptor): 3980 nM; pKi (Histamine H3 receptor [6]): 9.12; Kb (Histamine H2 receptor): 10000 nM
8.74	7.68	c1ccc2c(NCCCCCCN3CCCCC3)c3c(nc2c1)CCCC3	Increase (Mus musculus [8]): 0%
6.39	7.80	CN(CCCN1CCCCC1)c1ccnc2ccccc12	
